The assay deals with Transcription factor p65 (Human, UniProt Q04206). Briefly: Inhibition of NFkappaB p65 in human RPMI-8226 cells incubated for 2 hrs by ELISA. The procedure, abridged: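 Target levels measured by ELISA kits in RPMI-8226 cells. Cells were seeded and grown 24 h at 37 °C, then exposed 72 h to a semi-log series of concentrations. Sample was incubated 2 h at 37 °C, followed by detection reagents A and B (1 h each), TMB substrate and stop solution, with OD read at 450 nm. IC50 was taken from sigmoidal dose-response nonlinear regression of % activity.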
Transcription factor p65, sequence (Q04206 whole entry): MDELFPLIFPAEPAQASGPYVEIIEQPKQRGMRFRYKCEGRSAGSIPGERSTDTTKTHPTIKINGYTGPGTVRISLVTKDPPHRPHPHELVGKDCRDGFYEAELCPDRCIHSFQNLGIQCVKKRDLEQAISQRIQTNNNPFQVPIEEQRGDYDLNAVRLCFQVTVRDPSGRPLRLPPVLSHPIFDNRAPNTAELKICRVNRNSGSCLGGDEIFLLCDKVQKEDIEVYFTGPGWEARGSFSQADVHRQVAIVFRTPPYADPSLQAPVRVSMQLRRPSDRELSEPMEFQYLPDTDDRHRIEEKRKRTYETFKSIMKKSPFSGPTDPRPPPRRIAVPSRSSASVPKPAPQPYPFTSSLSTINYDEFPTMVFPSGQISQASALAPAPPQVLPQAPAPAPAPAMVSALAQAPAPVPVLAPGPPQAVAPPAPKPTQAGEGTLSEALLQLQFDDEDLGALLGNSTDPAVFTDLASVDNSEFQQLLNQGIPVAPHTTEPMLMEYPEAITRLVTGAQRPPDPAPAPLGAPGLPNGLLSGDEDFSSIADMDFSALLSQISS

In the case of `COc1cc2ncnc(Nc3ccc(F)c(Cl)c3)c2cc1OCCCN1CCOCC1` [ZD1839], the IC50 – broadly, the concentration that inhibits the measured activity by half – amounted to 55 nM.

Take `COc1ccc(/C=C/C(=O)c2nnn(-c3ccc(Cl)cc3)c2C)cc1OC`: the IC50 is 134 nM.

These data come from BindingDB's records for doi:10.1016/j.ejmech.2020.112062 (Mansoura University, 2020).
